A word on the inhibition: it is the drop in the measured response relative to a control, in per cent.

The values that follow come from ChEMBL document CHEMBL4342456, “Preventing Morphine-Seeking Behavior through the Re-Engineering of Vincamine's Biological Activity” (J Med Chem, 2020).

For the experiment, the target named is D(2) dopamine receptor (Homo sapiens) (UniProt P14416). In words: Antagonist activity at human Gi/o-coupled DRD2L expressed in CHOK1 cells assessed as inhibition in dopamine-induced beta-arrestin 2 recruitment at 20 uM incubated for 30 mins followed by dopamine addition and measured after 90 or 180 mins by pathhunter beta-arrestin assay relative to control. It counts as cell-based. Summed up: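 PathHunter beta-arrestin recruitment, antagonist mode, run at DiscoverX. Cells seeded and held at 37 °C, then preincubated with test sample for 30 min at 37 °C or room temperature (1% vehicle). Agonist then added at EC80 for 90 or 180 min. IC50 comes from concentration–response runs in the same format.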
On the technique in general: Recruitment of arrestin is a read-out of receptor activation apart from second messengers.

D(2) dopamine receptor (Homo sapiens), sequence (P14416 whole entry): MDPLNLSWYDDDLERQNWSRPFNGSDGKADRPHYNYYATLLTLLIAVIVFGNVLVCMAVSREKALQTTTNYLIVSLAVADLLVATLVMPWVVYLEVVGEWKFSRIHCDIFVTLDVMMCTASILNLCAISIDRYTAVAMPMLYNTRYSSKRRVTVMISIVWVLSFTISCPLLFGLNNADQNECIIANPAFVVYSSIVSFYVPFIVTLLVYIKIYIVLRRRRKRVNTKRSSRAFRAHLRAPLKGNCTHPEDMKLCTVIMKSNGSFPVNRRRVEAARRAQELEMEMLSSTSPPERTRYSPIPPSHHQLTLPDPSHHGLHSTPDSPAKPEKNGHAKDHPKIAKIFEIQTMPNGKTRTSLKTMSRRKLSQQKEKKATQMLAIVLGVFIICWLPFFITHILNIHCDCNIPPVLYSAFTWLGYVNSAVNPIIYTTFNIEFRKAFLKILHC

Consider `CC[C@@]12CCCN3CCc4c([nH]c5ccccc45)[C@]31N(Cc1cn(Cc3ccccc3)nn1)C(=O)C2`, for which the inhibition was found to be 15%.
